Changes are numbered by the printed parent chain. “And” between values parts separate entries of the source, which are not always exact repeats. Equal values may be shown once. “Also recorded” adds a separate entry of the source.
What was measured:
[1] = system: human M2–M5; assay: Calcium mobilization selectivity, human M2–M5; assay type: cell-based; conditions: Figure 4A
Summary of the method: (§1)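 Muscarinic receptor-expressing CHO cells were plated at 20,000 cells/well in medium without G418 the day before. They were loaded with 1.15 μM Fluo-4 AM for 45 min at 37 °C in HBSS with 20 mM HEPES and 2.5 mM probenecid. Test compound (10-point 1:3 series, top final 30 μM) was added for 2.5 min, then EC20 ACh for 1 min. Calcium flux was fitted with a four-parameter logistic curve.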

[2] = molecular target: T1, rat M1 (Rattus norvegicus, UniProt P08482); assay: [3H]-NMS competition radioligand binding; conditions: up to 30 μM, rat M1-CHO membranes
T1 sequence (P08482 1-460): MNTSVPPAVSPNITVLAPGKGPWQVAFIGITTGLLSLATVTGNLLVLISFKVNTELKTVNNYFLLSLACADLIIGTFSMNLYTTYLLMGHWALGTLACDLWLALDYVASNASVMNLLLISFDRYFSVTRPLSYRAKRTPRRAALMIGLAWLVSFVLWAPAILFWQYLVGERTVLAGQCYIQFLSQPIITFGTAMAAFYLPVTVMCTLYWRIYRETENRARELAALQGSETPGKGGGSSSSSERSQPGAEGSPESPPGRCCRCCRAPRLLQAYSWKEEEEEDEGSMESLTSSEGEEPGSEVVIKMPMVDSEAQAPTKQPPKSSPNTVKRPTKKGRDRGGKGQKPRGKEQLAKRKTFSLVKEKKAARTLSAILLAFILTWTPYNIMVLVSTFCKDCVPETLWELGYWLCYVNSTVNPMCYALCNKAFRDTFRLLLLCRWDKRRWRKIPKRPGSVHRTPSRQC
Summary of the method: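 Rat M1-CHO membranes (10 μg) were incubated with test compound (11-point 1:3 series, top final 30 μM) and 0.088 nM [3H]-NMS (Kd). Binding buffer was 20 mM HEPES, 10 mM MgCl2 and 100 mM NaCl, pH 7.4, for 1 h at room temperature with shaking. Nonspecific binding was defined with 10 μM atropine. Samples were filtered, washed three times with ice-cold Tris buffer and counted by scintillation.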

[3] = molecular target: T1, rat M1; assay: Calcium mobilization assay, rat M1 cell line; assay type: cell-based
Summary of the method: as §1

[4] = system: nonhuman primate (NHP); assay: Nonhuman primate adverse effect assessment; assay type: in vivo
[5] = Plasma protein binding by equilibrium dialysis, cyno; assay type: in vitro ADME; conditions: cynomolgus monkey, pH 7.4
Summary of the method: (§2)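 Plasma spiked with test article was dialysed against 25 mM phosphate buffer, pH 7.4, by equilibrium dialysis for 4 h at 37 °C with shaking. Aliquots from each chamber were matrix-matched, extracted with ice-cold acetonitrile, centrifuged and quantified by LC/MS/MS.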

[6] = system: rats; assay: Novel object recognition task; assay type: in vivo, rat
Summary of the method: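 Male Sprague–Dawley rats were habituated to the arena. They received vehicle (10% Tween 80) or test compound at 1–10 mg/kg i.p. (1 mL/kg; n = 12) 30 min before a 10 min exposure to two identical objects. After 24 h, one object was replaced by a novel one and exploration was recorded for 3 min. A blinded observer scored exploration, and the recognition index was (novel − familiar)/total exploration time.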

[7] = molecular target: T2, M1 (Homo sapiens, UniProt P11229); assay: Calcium mobilization assay, high expression human M1 cell line; assay type: cell-based
T2 sequence (P11229 1-460): T1 sequence (P08482 1-460) with V5A, S254T, S309P, K320R, G337A, V413I
Summary of the method: as §1

[8] = system: rats; assay: Modified Irwin Toxicology Battery in rats; assay type: in vivo, rat; conditions: 56.6 mg/kg i.p.
Summary of the method: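 Rats received vehicle or test compound at 56.6 mg/kg i.p. in 10% Tween 80 (2 mL/kg; n = 3) after baseline assessment. A blinded observer scored autonomic and somatomotor parameters at 15, 30, 60, 180 and […].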

[9] = molecular target: T3, cytochrome P450 1A2 (Homo sapiens, UniProt P05177); assay: CYP450 inhibition in human liver microsomes, 1A2; assay type: in vitro ADME
T3 sequence (P05177 1-516): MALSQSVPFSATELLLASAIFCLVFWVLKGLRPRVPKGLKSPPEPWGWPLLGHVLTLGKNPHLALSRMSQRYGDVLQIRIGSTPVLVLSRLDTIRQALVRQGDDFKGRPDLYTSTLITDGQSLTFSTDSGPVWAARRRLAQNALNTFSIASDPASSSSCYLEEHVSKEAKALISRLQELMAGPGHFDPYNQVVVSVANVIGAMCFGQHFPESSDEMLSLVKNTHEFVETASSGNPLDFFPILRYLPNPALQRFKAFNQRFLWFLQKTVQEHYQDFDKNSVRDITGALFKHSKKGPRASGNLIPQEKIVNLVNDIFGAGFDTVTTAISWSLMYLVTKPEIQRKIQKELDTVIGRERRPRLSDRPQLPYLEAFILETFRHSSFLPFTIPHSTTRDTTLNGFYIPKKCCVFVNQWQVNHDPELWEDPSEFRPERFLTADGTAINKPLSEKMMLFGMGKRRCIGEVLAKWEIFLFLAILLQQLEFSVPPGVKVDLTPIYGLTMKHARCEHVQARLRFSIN

[10] = Plasma protein binding by equilibrium dialysis, rat; assay type: in vitro ADME; conditions: pH 7.4
Summary of the method: as §2

[11] = system: mice; assay: High dose phenotypic mouse seizure liability screen; assay type: in vivo; conditions: 100 mg/kg i.p., up to 3 h

EC50 ([3]; M1 PAM pEC50, rat M1 cell line, high expression): 234 nM
EC50 ([3]; M1 agonist activity EC50, rat M1 cell line, compound alone): 5600 nM
EC50 ([3]; M1 agonist activity pEC50, rat M1 cell line, compound alone): 5370 nM
EC50 ([3]; Rat M1 CRC EC50, Figure 4B): 253 nM
M1 agonist activity, % ACh ([3]; rat M1 cell line, compound alone): 26 ± 6 % ACh
M1 PAM efficacy, % ACh Max ([3]; rat M1 cell line, high expression): 83 ± 1 % ACh Max
fraction unbound at 4 h [5]: 0.016
EC50 ([7]; Human M1 CRC EC50, Figure 4A): 308 nM
EC50 ([7]; M1 PAM EC50, human M1, high expression line, EC20 ACh): 310 nM
EC50 ([7]; M1 PAM pEC50, human M1, high expression line, EC20 ACh): 295 nM
EC50 ([7]; M1 agonist activity pEC50, human M1, high expression line, compound alone): 4070 nM and 4270 nM
M1 PAM efficacy, % ACh Max ([7]; human M1, high expression line): 85 ± 2 % ACh Max
M1 agonist activity, % ACh Max ([7]; human M1, high expression line, compound alone): 39 ± 3 % ACh Max and 29 ± 6 % ACh Max
IC50 [9]: > 30000 nM
fraction unbound at 4 h [10]: 0.11
Compound: O=C(N[C@H]1CCCC[C@@H]1O)[C@H]1CN(Cc2ccc(-n3cccn3)cc2)c2ccccc2O1 [VU0486846, (2R)-N-[(1S,2S)-2-Hydroxycyclohexyl]-4-[(4-pyrazol-1-ylphenyl)-methyl]-2,3-dihydro-1,4-benzoxazine-2-carboxamide]
Activity at human M2–M5 (selectivity) [1]: highly selective
Activity at human M2–M5 (selectivity) ([1]; listed as 16): inactive
Inhibition of orthosteric [3H]-NMS binding [2]: no displacement of [^3H]-NMS binding; also recorded: does not substantially inhibit binding
total plasma levels [4]: ~ 2 μM
Adverse effects ([4]; at achieved plasma levels): without any adverse effects
Effect on recognition memory ([6]; 1–10 mg/kg i.p.): dose-dependently enhanced recognition memory
minimum effective dose, novel object recognition ([6]; i.p., 30 min pretreatment, memory assessed 24 h later): 3 mg/kg
free brain levels [8]: 32 nM
free terminal plasma exposure [8]: 489 nM
total brain levels [8]: 1.15 µM
total terminal plasma exposure [8]: 4.4 µM
Cholinergic side effects or adverse effects ([8]; 3 h evaluation period): did not produce any cholinergic side effects or pronounced adverse effects
Seizure liability [11]: devoid of seizure liability

Source: PMC6146057 (ACS chemical neuroscience, 2018)
